This passage reports IC50 and inhibition of current results from publication PMC2606940 (The Journal of General Physiology, 2009).

One test addresses T1, CLC-0 E166H mutant (Torpedo marmorata, UniProt P21564, C212S/E166H).
T1 sequence (P21564 1-805 E166H/C212S): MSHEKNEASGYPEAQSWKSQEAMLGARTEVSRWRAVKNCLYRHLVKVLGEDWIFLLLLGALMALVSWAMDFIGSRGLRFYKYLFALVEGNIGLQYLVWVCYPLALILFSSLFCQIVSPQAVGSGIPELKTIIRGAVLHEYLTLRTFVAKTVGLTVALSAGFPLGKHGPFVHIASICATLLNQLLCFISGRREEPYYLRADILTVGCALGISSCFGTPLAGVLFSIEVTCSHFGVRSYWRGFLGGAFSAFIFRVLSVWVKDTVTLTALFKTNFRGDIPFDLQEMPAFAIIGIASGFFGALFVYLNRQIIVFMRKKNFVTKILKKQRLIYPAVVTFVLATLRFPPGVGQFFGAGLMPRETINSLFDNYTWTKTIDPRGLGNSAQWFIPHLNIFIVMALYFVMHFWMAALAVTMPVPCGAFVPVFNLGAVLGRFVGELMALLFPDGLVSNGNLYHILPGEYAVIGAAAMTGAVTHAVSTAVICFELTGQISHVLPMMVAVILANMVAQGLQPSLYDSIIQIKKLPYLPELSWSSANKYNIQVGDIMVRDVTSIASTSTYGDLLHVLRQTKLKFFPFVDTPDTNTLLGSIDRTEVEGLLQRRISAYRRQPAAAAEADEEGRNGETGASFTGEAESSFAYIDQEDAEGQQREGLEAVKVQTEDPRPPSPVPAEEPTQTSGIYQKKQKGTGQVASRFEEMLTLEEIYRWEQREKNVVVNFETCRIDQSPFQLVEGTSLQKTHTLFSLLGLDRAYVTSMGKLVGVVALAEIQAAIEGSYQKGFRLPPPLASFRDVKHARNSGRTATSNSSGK
It counts as cell-based. The following applies: read-out: Apparent affinity (K1/2). Put shortly:
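CLC-0 mutants in the C212S background were transfected into HEK293 cells with lipofectamine and recorded 1–3 d later as excised inside-out patches. Both sides held 130 mM NaCl, 5 mM MgCl2, 10 mM HEPES and 1 mM EGTA, pH 7.4. CPA was perfused continuously onto the cytoplasmic face. Steady-state current over the last 10 ms was normalized to bracketing blocker-free controls and fitted to a Langmuir function for K1/2. Values are mean ± SEM of ~4–6 patches.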

In the next test the target is T2, CLC-0 E166Q mutant (Torpedo marmorata, UniProt P21564, C212S/E166Q).
T2 sequence (P21564 1-805 E166Q/C212S): T1 sequence (P21564 1-805 E166H/C212S) with H166Q
It counts as cell-based. Put shortly:
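HEK293 cells expressed C212S-background CLC-0 mutants and were recorded 1–3 d post-transfection as inside-out patches in symmetrical 130 mM NaCl, 10 mM HEPES, pH 7.4. CPA, fatty acids or alkyl sulfates flowed continuously on the cytoplasmic side. C10–C12 compounds were diluted into bath solution from 10 mM DMSO stocks. Test steps ran from +80 to −160 mV after a +80 mV prepulse. Steady-state current was normalized to the mean of pre- and post-blocker controls, and a Langmuir K1/2 was taken at each voltage from ~4–6 patches.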

Where [1] appears, read: read-out: Apparent affinity (K1/2), −60 mV.
[2] abbreviates: read-out: Apparent affinity (K1/2), −80 mV.
The mark [3] stands for this setting: read-out: Apparent affinity (K1/2), −100 mV.
[4] abbreviates: read-out: Apparent affinity (K1/2), −120 mV.
Setting [5] is: read-out: Apparent affinity (K1/2), −140 mV.
Setting [6] is: read-out: Apparent affinity (K1/2), −160 mV.

Changes are numbered by the printed parent chain. Where two headings read alike, the source gives them in different places.

Take `O=C(O)COc1ccc(Cl)cc1` [CPA, p-chlorophenoxy acetate]: the IC50 on CLC-0 E166H mutant (−40 mV) came out at 12.4 ± 0.52 mM; on CLC-0 E166H mutant (−60 mV) it was 5.86 ± 0.26 mM; on CLC-0 E166H mutant (−80 mV) it was 2.87 ± 0.15 mM; at CLC-0 E166H mutant (−100 mV), 1.45 ± 0.11 mM; on CLC-0 E166H mutant (−120 mV), 0.74 ± 0.08 mM; at CLC-0 E166H mutant (−140 mV), 0.39 ± 0.05 mM. Further, the IC50 was 0.21 ± 0.04 mM on CLC-0 E166H mutant (−160 mV); 19.7 ± 0.9 mM on CLC-0 E166Q mutant (setting [1]); 14 ± 0.7 mM at CLC-0 E166Q mutant (setting [2]); 9.71 ± 0.48 mM at CLC-0 E166Q mutant (setting [3]); 6.84 ± 0.31 mM at CLC-0 E166Q mutant (setting [4]); 4.71 ± 0.15 mM at CLC-0 E166Q mutant (setting [5]). Moreover, at CLC-0 E166Q mutant (setting [6]), the IC50 stood at 3.34 ± 0.08 mM. The compound further came in with an inhibition of current against CLC-0 E166Q mutant (300 μM CPA, −160 mV) of less than 10%.

For the compound `CCCCCCCC(=O)O` [octanoate], the IC50 on CLC-0 E166H mutant (−80 mV) turned out to be 29.5 ± 1.3 mM; on CLC-0 E166H mutant (−100 mV), 18.4 ± 0.81 mM; on CLC-0 E166H mutant (−120 mV), 11.5 ± 0.57 mM; on CLC-0 E166H mutant (−140 mV), 7.02 ± 0.4 mM; at CLC-0 E166H mutant (−160 mV), 4.57 ± 0.28 mM; at CLC-0 E166Q mutant (read-out: Apparent affinity (K1/2), −40 mV) it was 17.8 ± 1.5 mM. Moreover, the IC50 at CLC-0 E166Q mutant (setting [1]) was determined as 11.4 ± 0.69 mM; on CLC-0 E166Q mutant (setting [2]) it was 6.94 ± 0.36 mM; on CLC-0 E166Q mutant (setting [3]), 4.21 ± 0.24 mM; at CLC-0 E166Q mutant (setting [4]), 2.53 ± 0.16 mM; on CLC-0 E166Q mutant (setting [5]), 1.45 ± 0.1 mM; at CLC-0 E166Q mutant (setting [6]) it was 0.88 ± 0.09 mM. The IC50 on CLC-0 E166Q mutant (read-out: K1/2, Fig. 10 D) is approximately 1 mM.
